Experimental data: ChEMBL document CHEMBL1146746, “Propargylic sulfones possessing a 2-nitroimidazole function: novel hypoxic-cell radiosensitizers with intracellular non-protein thiol depletion ability” (Bioorg Med Chem Lett, 2004)

Columns and labels:
[1] = Partition coefficient in octanol to water system; type: physicochemical
[2] = Second order rate constant was determined for the reaction of compound with GSH in phosphate buffer at a pH of 7.5
Procedure, shortened: (§1)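 Test compound and GSH reacted in phosphate buffer at 37 °C, pH 7.5 for lines 2 and 3 and pH 8.5 for line 4. Aliquots were taken at set times and quenched into phosphate buffer containing 0.2 mM Ellman's reagent (DTNB). Unreacted GSH was measured by UV absorbance at 412 nm. Second-order rate constant k₂ for nucleophilic GSH addition is given in mM⁻¹ h⁻¹.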

[3] = Second order rate constant was determined for the reaction of compound with GSH in phosphate buffer at a pH of 8.5; procedure, shortened: as §1
[4] = Second order rate constant determined for the reaction of compound with GSH in phosphate buffer at a pH of 7.5; procedure, shortened: as §1

| Po/w [1] | k2 [2] | k2 [3] | k2 [4] | SMILES |
| --- | --- | --- | --- | --- |
| 2.2 | 1.1 m M-1 hr-1 | 8.6 m M-1 hr-1 |  | O=C(O)CCC(=O)OC(CC#CCS(=O)(=O)c1ccc([N+](=O)[O-])cc1)Cn1ccnc1[N+](=O)[O-] (stereo not given) |
| 15 |  | 17 m M-1 hr-1 | 3 m M-1 hr-1 | CC(=O)OC(CC#CCS(=O)(=O)c1ccc([N+](=O)[O-])cc1)Cn1ccnc1[N+](=O)[O-] (stereo not given) |
|  |  | 0.8 m M-1 hr-1 |  | CC(=O)OC(CC#CCSc1ccc([N+](=O)[O-])cc1)Cn1ccnc1[N+](=O)[O-] (stereo not given) |
| 22.2 | 0.2 m M-1 hr-1 | 0.7 m M-1 hr-1 |  | CC(=O)OC(CC#CCS(=O)(=O)c1ccccc1)Cn1ccnc1[N+](=O)[O-] (stereo not given) |
